Measurements taken from ChEMBL document CHEMBL2203099, “Identification of a crucial amino acid in the helix position 6.51 of human tachykinin neurokinin 1 and 3 receptors contributing to the insurmountable mode of antagonism by dual NK₁/NK₃ antagonists” (J Med Chem, 2012).
Residue numbers refer to the chain shown, from its start. Active and inactive are the calls of the source. The calls are words filed in the database; no cut-off is given here.

Columns and labels:
[1] = target: T1, Substance-P receptor (Homo sapiens, UniProt P25103); assay: Binding affinity at human NK1 receptor
T1 sequence (P25103 whole entry): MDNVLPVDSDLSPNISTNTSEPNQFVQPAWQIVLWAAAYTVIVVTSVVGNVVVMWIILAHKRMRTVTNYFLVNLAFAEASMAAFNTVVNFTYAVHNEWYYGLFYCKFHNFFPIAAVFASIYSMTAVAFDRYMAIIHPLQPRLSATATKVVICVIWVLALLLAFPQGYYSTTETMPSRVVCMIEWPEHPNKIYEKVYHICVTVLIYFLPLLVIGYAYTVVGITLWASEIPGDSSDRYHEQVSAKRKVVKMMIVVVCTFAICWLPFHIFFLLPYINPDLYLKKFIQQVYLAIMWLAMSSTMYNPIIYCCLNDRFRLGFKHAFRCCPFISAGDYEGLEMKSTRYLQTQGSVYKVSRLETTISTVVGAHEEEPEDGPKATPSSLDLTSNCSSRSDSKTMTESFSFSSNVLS

[2] = target: Neuromedin-K receptor (Homo sapiens, UniProt P29371, Y247W); assay: Displacement of radioligand [3H]osanetant at human NK3 Y247W mutant expressed in HEK293 cells; format: cell-based
Sequence of Neuromedin-K receptor (Homo sapiens, UniProt P29371, Y247W) (P29371 whole entry Y247W): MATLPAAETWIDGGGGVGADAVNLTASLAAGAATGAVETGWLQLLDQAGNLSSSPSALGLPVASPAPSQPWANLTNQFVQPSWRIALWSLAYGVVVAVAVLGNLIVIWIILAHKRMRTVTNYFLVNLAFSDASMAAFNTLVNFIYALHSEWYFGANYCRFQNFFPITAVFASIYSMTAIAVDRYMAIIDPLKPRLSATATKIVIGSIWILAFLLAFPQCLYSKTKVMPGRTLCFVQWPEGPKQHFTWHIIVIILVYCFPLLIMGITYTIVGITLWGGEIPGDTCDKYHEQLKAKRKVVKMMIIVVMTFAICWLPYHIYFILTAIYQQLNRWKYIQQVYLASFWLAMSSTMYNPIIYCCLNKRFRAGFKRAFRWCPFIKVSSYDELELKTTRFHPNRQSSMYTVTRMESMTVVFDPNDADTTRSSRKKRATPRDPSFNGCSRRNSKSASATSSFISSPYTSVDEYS

[3] = test system: T2, Neuromedin-K receptor (Homo sapiens), P29371 [Y247F]; assay: Noncompetitive inhibition at human NK3 Y247F5.38 mutant expressed in HEK293 cells assessed as decrease in [MePhe7]NKB-induced [3H]IP accumulation after 20 mins; format: cell-based
T2 sequence (whole entry): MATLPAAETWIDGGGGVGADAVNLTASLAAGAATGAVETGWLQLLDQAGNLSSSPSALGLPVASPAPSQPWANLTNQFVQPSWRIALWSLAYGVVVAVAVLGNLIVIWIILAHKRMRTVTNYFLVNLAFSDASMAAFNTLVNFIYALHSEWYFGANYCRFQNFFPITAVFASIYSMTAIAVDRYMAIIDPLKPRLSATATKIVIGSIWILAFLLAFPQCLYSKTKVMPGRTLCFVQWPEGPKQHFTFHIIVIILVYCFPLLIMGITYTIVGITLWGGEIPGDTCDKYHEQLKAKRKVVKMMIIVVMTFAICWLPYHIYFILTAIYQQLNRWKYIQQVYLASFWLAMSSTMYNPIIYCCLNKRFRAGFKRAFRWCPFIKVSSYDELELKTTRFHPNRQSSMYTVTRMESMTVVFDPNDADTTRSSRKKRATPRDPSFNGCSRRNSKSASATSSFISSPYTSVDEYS
How it was run: (§1)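 HEK293 cells transiently expressing human NK3 WT or mutant, labeled with myo-[³H]inositol in LiCl buffer. Antagonist preincubated 20 min at 37 °C, then [MePhe⁷]NKB (0.01 nM–1 μM) added for 45 min at 37 °C. [³H]IP read by SPA beads. Schild analysis of EC50 shift and Emax depression across increasing antagonist concentrations gives pA2, slope and mode of antagonism.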

[4] = test system: T3, Neuromedin-K receptor (Homo sapiens), P29371 [Y315F]; assay: Antagonist activity at human NK3 Y315F6.51 mutant expressed in HEK293 cells assessed as decrease in [MePhe7]NKB-induced [3H]IP accumulation at 10 nM after 20 mins; format: functional, cell-based
T3 sequence (whole entry): T2 sequence (whole entry) with F247Y, Y315F

[5] = target: Neuromedin-K receptor (Homo sapiens, UniProt P29371, Y247F); assay: Displacement of radioligand [3H]osanetant at human NK3 Y247F mutant expressed in HEK293 cells; format: cell-based
[6] = target: T4, Neuromedin-K receptor (Homo sapiens, UniProt P29371); assay: Displacement of [3H]osanetant from wild type human NK3 receptor expressed in HEK293 cells; format: cell-based
T4 sequence (P29371 whole entry): T2 sequence (whole entry) with F247Y

[7] = target: Neuromedin-K receptor (Homo sapiens, UniProt P29371, H316F); assay: Displacement of radioligand [3H]osanetant at human NK3 H316F mutant expressed in HEK293 cells; format: cell-based
Sequence of Neuromedin-K receptor (Homo sapiens, UniProt P29371, H316F) (P29371 whole entry H316F): as the sequence (P29371 whole entry Y247W) above, with W247Y, H316F counted along it

[8] = test system: T3, Neuromedin-K receptor (Homo sapiens), P29371 [Y315F]; assay: Noncompetitive inhibition at human NK3 Y315F6.51 mutant expressed in HEK293 cells assessed as decrease in [MePhe7]NKB-induced [3H]IP accumulation after 20 mins; format: cell-based; how it was run: as §1
[9] = target: Substance-P receptor (Homo sapiens, UniProt P25103, F264Y); assay: Partial noncompetitive inhibition of human F264Y6.51 mutant expressed in HEK293 cells assessed as decrease in SP1-induced [3H]IP accumulation after 20 mins; format: cell-based; conditions: read-out: pA2 (converted)
Sequence of Substance-P receptor (Homo sapiens, UniProt P25103, F264Y) (P25103 whole entry F264Y): as the sequence (P25103 whole entry) above, with F264Y counted along it

[10] = test system: HEK293; assay: Selectivity ratio of Ki for human NK3 Y247F mutant expressed in HEK293 cells to Ki for wild type human NK3 receptor expressed in HEK293 cells; format: cell-based
[11] = test system: HEK293; assay: Selectivity ratio of Ki for human NK3 H316W mutant expressed in HEK293 cells to Ki for wild type human NK3 receptor expressed in HEK293 cells; format: cell-based
[12] = target: Neuromedin-K receptor (Homo sapiens, UniProt P29371, H316W); assay: Displacement of radioligand [3H]osanetant at human NK3 H316W mutant expressed in HEK293 cells; format: cell-based
Sequence of Neuromedin-K receptor (Homo sapiens, UniProt P29371, H316W) (P29371 whole entry H316W): as the sequence (P29371 whole entry Y247W) above, with W247Y, H316W counted along it

[13] = test system: HEK293; assay: Selectivity ratio of Ki for human NK3 H316F mutant expressed in HEK293 cells to Ki for wild type human NK3 receptor expressed in HEK293 cells; format: cell-based
[14] = test system: Gerbillinae; assay: Inhibition of foot tapping response in po dosed gerbil; format: functional
[15] = target: T5, Neuromedin-K receptor (Homo sapiens) (UniProt P29371); assay: Noncompetitive inhibition at wild type human NK3 expressed in HEK293 cells assessed as decrease in [MePhe7]NKB-induced [3H]IP accumulation after 20 mins; format: cell-based; how it was run: as §1
T5 sequence (whole entry): T2 sequence (whole entry) with F247Y

[16] = target: T1, Substance-P receptor; assay: Displacement of radioligand [3H]SP from wild type human NK1 receptor expressed in HEK293 cells; format: cell-based
How it was run: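 Membranes from transiently transfected HEK293 cells, 2.5 μg protein/well, in 50 mM HEPES pH 7.4 with 3 mM MnCl2, phosphoramidon, leupeptin and 0.04% BSA. 10 competitor concentrations (0.0003–10 μM), 90 min at rt. Nonspecific binding with 10 μM NK1 antagonist. Filtration, then scintillation counting. Ki by Cheng–Prusoff. Three experiments, each in duplicate.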

[17] = test system: HEK293; assay: Selectivity ratio of Ki for human NK3 Y247W mutant expressed in HEK293 cells to Ki for wild type human NK3 receptor expressed in HEK293 cells; format: cell-based

Ki [1]: 0.7 nM | Ki [2]: 3.4 nM | inhibition [3]: Active | Activity [4]: Active | Ki [5]: 3.9 nM | Ki [6]: 2.9 nM | Ki [7]: 12.5 nM | inhibition [8]: Active | Kb [9]: 28.8 nM | Ki [12]: 2010 nM | inhibition [15]: Active | Ki [16]: 0.7 nM
SMILES: Cc1cc(F)ccc1-c1cc(N2CC[C@H](O)[C@H]2CO)ncc1N(C)C(=O)C(C)(C)c1cc(C(F)(F)F)cc(C(F)(F)F)c1
Ratio Ki [10]: 1.3 | Ratio Ki [11]: 693 | Ratio Ki [13]: 4.3 | ED50 [14]: 0.4 mg/kg | Ratio Ki [17]: 1.2
